Reference: ChEMBL document CHEMBL3259569 (J Med Chem, 2014)
Calls of active or inactive are those of the source. No cut-off for these calls is given here.

What was measured:
Histone deacetylase 7 = target: T1, Histone deacetylase 7 (Homo sapiens, UniProt Q8WUI4); assay: Inhibition of HDAC7 (unknown origin) by fluorescence assay
T1 sequence (Q8WUI4 whole entry): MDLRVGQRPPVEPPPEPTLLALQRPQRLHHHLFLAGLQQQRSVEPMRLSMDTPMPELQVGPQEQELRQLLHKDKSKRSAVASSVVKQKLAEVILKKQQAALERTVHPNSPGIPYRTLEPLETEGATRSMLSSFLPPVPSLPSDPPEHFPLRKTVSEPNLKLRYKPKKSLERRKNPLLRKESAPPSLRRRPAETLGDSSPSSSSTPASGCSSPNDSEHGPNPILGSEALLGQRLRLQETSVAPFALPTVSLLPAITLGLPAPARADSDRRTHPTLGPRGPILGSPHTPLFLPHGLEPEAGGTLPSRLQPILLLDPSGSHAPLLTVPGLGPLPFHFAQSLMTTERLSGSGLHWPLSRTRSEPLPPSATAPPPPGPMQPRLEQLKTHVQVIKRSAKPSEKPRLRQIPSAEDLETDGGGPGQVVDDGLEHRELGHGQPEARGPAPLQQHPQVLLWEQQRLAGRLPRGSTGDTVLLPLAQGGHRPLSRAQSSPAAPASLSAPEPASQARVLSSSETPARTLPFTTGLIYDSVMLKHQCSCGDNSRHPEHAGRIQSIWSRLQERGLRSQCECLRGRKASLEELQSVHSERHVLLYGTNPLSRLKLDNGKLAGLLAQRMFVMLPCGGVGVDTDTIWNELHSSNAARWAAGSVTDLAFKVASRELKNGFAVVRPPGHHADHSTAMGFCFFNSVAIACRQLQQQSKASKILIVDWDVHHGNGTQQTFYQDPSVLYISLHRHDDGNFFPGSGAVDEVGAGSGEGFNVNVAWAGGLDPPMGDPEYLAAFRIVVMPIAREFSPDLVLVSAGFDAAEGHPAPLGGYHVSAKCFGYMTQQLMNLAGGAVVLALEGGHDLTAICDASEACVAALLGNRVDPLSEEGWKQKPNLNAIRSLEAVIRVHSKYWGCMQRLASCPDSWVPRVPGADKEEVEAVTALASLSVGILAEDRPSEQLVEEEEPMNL
Outline: (§1)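 Run by a contract testing lab. Compounds were dissolved in DMSO and tested in 10-dose IC50 mode, using 3-fold serial dilution starting at 10 μM. IC50 was taken from the dose series.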

A549 = assay: Cytotoxicity against human A549 cells by MTT assay; format: functional, cell-based
Histone deacetylase 1 = Histone deacetylase 1 (Homo sapiens, UniProt Q13547); assay: Inhibition of HDAC1 (unknown origin) using RHKK(Ac) (379 to 382) p53 peptide as substrate by fluorescence assay
[1] = Oral bioavailability in ICR mouse at 10 mg/kg by LC-MS/MS analysis; format: ADME, organism-based; settings: in vivo
[2] = target: T2, Histone deacetylase (Homo sapiens) (UniProt Q13547+O15379+Q9UBN7+Q92769+Q9UQL6+Q8WUI4+Q9BY41+Q96DB2+P56524+Q9UKV0+Q969S8); settings: HCT-116, 1 uM
Histone deacetylase 9 = Histone deacetylase 9 (Homo sapiens, UniProt Q9UKV0); assay: Inhibition of HDAC9 (unknown origin) by fluorescence assay; outline: as §1
[3] = Half life in ICR mouse at 2 mg/kg, iv by LC-MS/MS analysis; format: ADME, organism-based; parameters: dose 2 mg/kg, route intravenous; settings: in vivo
[4] = target: T2, Histone deacetylase (Homo sapiens); settings: HCT-116, 1 uM; remark: listed apart in the source

Chain of Histone deacetylase 1 (Q13547 whole entry): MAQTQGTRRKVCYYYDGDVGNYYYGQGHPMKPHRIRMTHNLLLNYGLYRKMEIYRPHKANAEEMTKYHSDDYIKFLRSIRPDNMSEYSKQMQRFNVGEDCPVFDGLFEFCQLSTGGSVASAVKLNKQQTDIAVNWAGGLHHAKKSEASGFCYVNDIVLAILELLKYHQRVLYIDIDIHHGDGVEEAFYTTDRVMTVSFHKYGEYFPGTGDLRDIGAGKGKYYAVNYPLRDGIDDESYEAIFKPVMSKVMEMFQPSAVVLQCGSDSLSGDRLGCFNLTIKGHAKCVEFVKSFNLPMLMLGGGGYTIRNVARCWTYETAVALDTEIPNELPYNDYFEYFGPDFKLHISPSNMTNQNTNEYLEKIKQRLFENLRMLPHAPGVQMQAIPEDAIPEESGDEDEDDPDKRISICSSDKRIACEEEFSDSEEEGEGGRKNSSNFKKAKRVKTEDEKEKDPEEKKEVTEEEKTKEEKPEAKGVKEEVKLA
Chain of Histone deacetylase 9 (Q9UKV0 whole entry): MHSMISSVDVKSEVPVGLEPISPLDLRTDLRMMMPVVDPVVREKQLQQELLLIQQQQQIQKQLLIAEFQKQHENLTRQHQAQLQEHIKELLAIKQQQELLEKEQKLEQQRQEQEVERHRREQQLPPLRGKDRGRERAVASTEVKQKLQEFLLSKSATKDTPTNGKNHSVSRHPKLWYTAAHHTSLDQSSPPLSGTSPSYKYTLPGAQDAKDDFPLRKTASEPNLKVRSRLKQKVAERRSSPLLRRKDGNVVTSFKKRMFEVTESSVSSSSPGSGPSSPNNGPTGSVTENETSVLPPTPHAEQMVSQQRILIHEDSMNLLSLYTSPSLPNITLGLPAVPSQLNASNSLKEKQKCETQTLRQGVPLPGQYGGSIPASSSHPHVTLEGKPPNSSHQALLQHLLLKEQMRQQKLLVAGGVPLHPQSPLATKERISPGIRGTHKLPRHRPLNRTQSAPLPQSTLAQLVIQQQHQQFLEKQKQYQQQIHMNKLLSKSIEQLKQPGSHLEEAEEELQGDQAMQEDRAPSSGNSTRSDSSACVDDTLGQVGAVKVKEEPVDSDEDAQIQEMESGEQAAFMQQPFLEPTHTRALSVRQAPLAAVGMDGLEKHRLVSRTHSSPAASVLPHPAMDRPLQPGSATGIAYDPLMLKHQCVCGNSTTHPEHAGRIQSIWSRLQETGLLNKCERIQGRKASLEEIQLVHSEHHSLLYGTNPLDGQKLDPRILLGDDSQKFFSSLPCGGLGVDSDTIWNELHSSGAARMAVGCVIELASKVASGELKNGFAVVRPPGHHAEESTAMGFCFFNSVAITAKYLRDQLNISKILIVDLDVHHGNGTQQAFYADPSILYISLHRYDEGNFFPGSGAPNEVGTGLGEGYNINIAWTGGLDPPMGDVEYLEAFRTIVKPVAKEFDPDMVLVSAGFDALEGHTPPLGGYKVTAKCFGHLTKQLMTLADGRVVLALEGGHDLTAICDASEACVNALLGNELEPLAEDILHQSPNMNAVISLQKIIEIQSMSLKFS

IC50 (Histone deacetylase 7): 4110 nM
IC50 (Histone deacetylase 1): 310 nM
bioavailability [1]: 33%
inhibition [2]: inactive
IC50 (Histone deacetylase 9): 5340 nM
half-life [3]: 2.5 h
inhibition [4]: inactive
SMILES: O=C(/C=C/c1cccc(S(=O)(=O)n2ccc3cccnc32)c1)NO
IC50 (A549): 1330 nM
